Drawing on ChEMBL document CHEMBL1141664, “Design and evaluation of anacardic acid derivatives as anticavity agents” (2008), this text covers MIC, Activity and MBC for 25 compounds.

In brackets after ≈: the same amount, converted by molar mass. Activity calls are given as the source filed them. The calls are words filed in the database; no cut-off is given here.

Assay [1] has as its system Streptococcus mutans. Kind of assay: Antibacterial activity against Streptococcus mutans ATCC 25175 after 2 days by twofold broth dilution method. Format: functional. The conditions noted are these: ATCC 25175, 48 h. In outline:
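Freeze-dried S. mutans grown stationary 2 days at 37 °C in 3.7% BHI broth, then used as inoculum. Compounds serially 2-fold diluted in DMF and added to BHI broth, with solubility limiting the top concentration. MIC is the lowest concentration giving complete inhibition of visible growth after 2 days at 37 °C. At least triplicate on separate occasions.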

The subject of a further assay is Escherichia coli. Kind of assay: Antibacterial activity against Escherichia coli ATCC 9637 up to 200 ug/ml after 2 days by twofold broth dilution method. Format: functional, organism-based. In outline: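 Twofold serial broth dilution run in NYG broth (0.8% nutrient broth, 0.5% yeast extract, 0.1% glucose). MIC is the lowest concentration fully inhibiting visible growth.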

The next assay deals with Cutibacterium acnes. Kind of assay: Antibacterial activity against Propionibacterium acnes ATCC 11827. Format: functional.
Assay [2] deals with Streptococcus mutans. Kind of assay: Antibacterial activity against Streptococcus mutans ATCC 25175 after 2 days by twofold broth dilution method in presence of anethole. The class given is functional. The conditions noted are these: ATCC 25175, 48 h.

As to `O=C(O)c1c(O)cccc1CCCCc1ccccc1`, in the assay with Streptococcus mutans [1], the MIC is 6.25 µg/mL (≈ 23.1 µM). Also, in the assay on Escherichia coli, the result was inactive.
In the assay with Streptococcus mutans [1], `O=C(O)c1c(O)cccc1CCc1ccc(O)cc1` returned an MIC of 100 µg/mL (≈ 387 µM). Also, in the assay on Escherichia coli, the result was inactive.
Consider `O=C(O)c1c(O)cccc1CC1CCCCC1`, for which the lowest concentration to inhibit growth against Streptococcus mutans [1] (MIC) was 25 µg/mL (≈ 107 µM). Further, in the assay with Escherichia coli, the result was inactive.
For `C=CC/C=C\C/C=C\CCCCCCCc1cccc(OC(C)=O)c1C(=O)O`, the outcome with Escherichia coli was inactive.
For the compound `O=C(O)c1c(O)cccc1CC1CCCCCCCCCCC1`, the MIC in the assay with Streptococcus mutans [1] turned out to be 1.56 µg/mL (≈ 4.9 µM). Further, the outcome with Escherichia coli was inactive.
In the assay with Streptococcus mutans [1], `O=C(O)c1c(O)cccc1CC1CCCC1` registered an MIC of 25 µg/mL (≈ 113 µM). Moreover, the outcome with Escherichia coli was inactive.
`CCCCCCCCCCCCCCCc1cccc(O)c1C(=O)O` [ANACARDIC ACID]: the results for the MIC against Streptococcus mutans [1] and with Cutibacterium acnes were more than 800 µg/mL and 0.78 µg/mL (≈ 2.24 µM), respectively. In addition, in the assay on Escherichia coli, the outcome was inactive.
Compound `CCCCC(C)Cc1cccc(O)c1C(=O)O` (stereo unspecified) had an MIC against Streptococcus mutans [1] of 12.5 µg/mL (≈ 52.9 µM). In addition, the outcome in the assay with Escherichia coli was inactive.
In the case of `CCCCCCCCCCCCc1cccc(O)c1C(=O)O`, in the assay with Streptococcus mutans [1], the MBC worked out at 6.25 µg/mL (≈ 20.4 µM) and the MIC came to 1.56 µg/mL (≈ 5.09 µM). Moreover, the outcome with Escherichia coli was inactive.
As to `O=C(O)c1c(O)cccc1CCc1cc(O)c(O)cc1O`, inhibition of growth against Streptococcus mutans [1] (MIC) required 200 µg/mL (≈ 689 µM). The result with Escherichia coli was inactive.
`O=C(O)c1c(O)cccc1CCc1cc(O)ccc1O` showed an MIC against Streptococcus mutans [1] of 200 µg/mL (≈ 729 µM). The result with Escherichia coli was inactive.
With `C=CC/C=C\C/C=C\CCCCCCCc1cccc(O)c1C(=O)O` [ANACARDIC ACID], in the assay with Streptococcus mutans [1], the MBC stood at 6.25 µg/mL (≈ 18.2 µM) and the lowest concentration to inhibit growth (MIC) was 1.56 µg/mL (≈ 4.56 µM). Also, the result with Escherichia coli was inactive. For the same compound, the MBC in the assay on Streptococcus mutans [2] was 0.78 µg/mL.
In the case of `O=C(O)c1c(O)cccc1CCc1ccc(O)cc1O`, the MIC in the assay on Streptococcus mutans [1] is more than 200 µg/mL. In addition, the result with Escherichia coli was inactive.
In the case of `CCCCCCCCCOC(=O)c1ccccc1O`, in the assay with Escherichia coli, the outcome was inactive.
Compound `O=C(O)c1c(O)cccc1CC1CCCCCCC1` gave an MIC in the assay with Streptococcus mutans [1] of 6.25 µg/mL (≈ 23.8 µM). Besides, the outcome in the assay on Escherichia coli was inactive.
In the assay with Streptococcus mutans [1], `CCC/C=C\C/C=C\CCCCCCCc1cccc(O)c1C(=O)O` yielded an MBC of 3.13 µg/mL (≈ 9.09 µM) and an MIC of 3.13 µg/mL (≈ 9.09 µM). Moreover, the result in the assay on Escherichia coli was inactive.
Regarding `C/C=C/c1ccc(OC)cc1`, the outcome in the assay with Escherichia coli was inactive.
The same measure, in the same setting: to `C=CC/C=C\C/C=C\CCCCCCCc1cccc(O)c1C(=O)OC` belongs “inactive”.
`CCCCCC(CC)Cc1cccc(O)c1C(=O)O` (stereo unspecified) registered an MIC against Streptococcus mutans [1] of 3.13 µg/mL (≈ 11.8 µM). The outcome in the assay on Escherichia coli was inactive.
With `O=C(O)c1c(O)cccc1CCc1ccc(O)c(O)c1`, in the assay with Streptococcus mutans [1], 200 µg/mL (≈ 729 µM) was the least that counted as inhibitory (MIC). Also, the outcome in the assay on Escherichia coli was inactive.
The compound `O=C(O)c1c(O)cccc1CCC1CCCCC1` yielded an MIC against Streptococcus mutans [1] of 3.13 µg/mL (≈ 12.6 µM). The outcome with Escherichia coli was inactive.
`O=C(O)c1c(O)cccc1CCc1ccccc1` had an MIC in the assay on Streptococcus mutans [1] of 50 µg/mL (≈ 206 µM). Moreover, the outcome in the assay on Escherichia coli was inactive.
Consider `CCCCCC/C=C\CCCCCCCc1cccc(O)c1C(=O)O` [GINGKOLIC ACID], for which, in the assay on Streptococcus mutans [1], the MBC worked out at 6.25 µg/mL (≈ 18 µM) and inhibition of growth (MIC) required 6.25 µg/mL (≈ 18 µM). Also, in the assay with Escherichia coli, the result was inactive.
As for `CCCCCCOC(=O)c1ccccc1O`, the outcome in the assay on Escherichia coli was inactive.
On to `CC(C)CCCC(C)CCCc1cccc(O)c1C(=O)O` (stereo unspecified), for which inhibition of growth in the assay on Streptococcus mutans [1] (MIC) required 0.78 µg/mL (≈ 2.67 µM). In addition, in the assay on Escherichia coli, the outcome was inactive.
